Laboratory results reported in ChEMBL document CHEMBL4020830, “Design, Synthesis, and Evaluation of a Novel Series of Indole Sulfonamide Peroxisome Proliferator Activated Receptor (PPAR) α/γ/δ Triple Activators: Discovery of Lanifibranor, a New Antifibrotic Clinical Candidate” (J Med Chem, 2018).
pEC50: −log10 of the molar value. Activity calls are given as the source filed them. The rule behind the calls is not given here.

Experiments:
Mus musculus [1] = experiment: Antidiabetic activity in C57BL/Ks mouse model of diabetic dyslipidemia assessed as decrease in plasma glucose level at 10 mg/kg, po qd administered via gavage for 10 days measured 4 hrs post last dose; type: functional, organism-based
Procedure, shortened: (§1)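 Homozygous male C57BL/Ks-db (db/db) mice were gavaged once daily at 10 or 30 mg/kg, for 5 or 10 days. Retro-orbital blood was drawn before treatment and 4 h after the last gavage. Glucose and triglycerides were measured in serum. Results are expressed as % variation on the final day versus the control group. Analysis was one-way ANOVA with Dunnett's test.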

Mus musculus [2] = experiment: Hypolipidemic activity in C57BL/Ks mouse model of diabetic dyslipidemia assessed as decrease in plasma triglyceride level at 10 mg/kg, po qd administered via gavage for 10 days measured 4 hrs post last dose; type: functional, organism-based; procedure, shortened: as §1
Mus musculus [3] = experiment: Hypolipidemic activity in C57BL/Ks mouse model of diabetic dyslipidemia assessed as decrease in plasma triglyceride level at 30 mg/kg, po qd administered via gavage for 10 days measured 4 hrs post last dose; type: functional, organism-based; procedure, shortened: as §1
Mus musculus [4] = experiment: Antifibrotic activity in C57Bl6/J mouse model of CCl4-induced liver fibrosis assessed as decrease in collagen deposition in liver administered po qd for 3 weeks by picrosirius red staining based assay; type: functional, organism-based
Procedure, shortened: (§2)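 CCl4-induced liver fibrosis mice were dosed orally once daily at 3, 10 or 30 mg/kg for 3 weeks. Controls were CCl4-vehicle, vehicle oil and saline-injected groups. Liver collagen was scored by picrosirius red staining of histological sections. Plasma triglycerides and adiponectin were also measured. Analysis was one-way ANOVA with Dunnett's test.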

[5] = molecular target: T1, Peroxisome proliferator-activated receptor delta (Mus musculus) (UniProt P35396); experiment: Transactivation of PPARdelta in mouse C2C12 cells assessed increase in [14C]oleate beta-oxidation at 3 uM preincubated for 48 hrs followed by [14C]oleate addition during last 2 hrs of incubation period relative to control; type: cell-based
T1 sequence (whole entry): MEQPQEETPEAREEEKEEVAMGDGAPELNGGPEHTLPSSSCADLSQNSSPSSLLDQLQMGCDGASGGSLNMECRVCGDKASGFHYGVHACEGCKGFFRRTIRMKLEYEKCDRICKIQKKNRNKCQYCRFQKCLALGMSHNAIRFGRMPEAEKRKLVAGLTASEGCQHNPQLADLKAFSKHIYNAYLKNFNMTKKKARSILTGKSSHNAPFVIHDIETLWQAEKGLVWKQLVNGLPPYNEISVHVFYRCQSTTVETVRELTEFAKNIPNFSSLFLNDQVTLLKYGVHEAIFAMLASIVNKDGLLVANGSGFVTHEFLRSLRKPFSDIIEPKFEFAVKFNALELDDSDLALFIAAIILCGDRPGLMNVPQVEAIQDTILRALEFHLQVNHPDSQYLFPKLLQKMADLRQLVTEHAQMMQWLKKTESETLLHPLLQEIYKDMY
Procedure, shortened: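 Fatty acid beta-oxidation was used as the functional read-out. PPARα activity was tested in human hepatoma HuH7 cells and PPARδ activity in mouse myoblast C2C12 cells, at 1, 3, 10 and 30 µM. Values are % beta-oxidation, mean of at least 2 independent experiments run in triplicate, with single-experiment values flagged.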

[6] = molecular target: T2, Peroxisome proliferator-activated receptor alpha (Mus musculus) (UniProt P23204); experiment: Transactivation of mouse GAL4-fused PPARalpha LBD expressed in African green monkey COS7 cells co-expressing 5Gal4 pGL3 TK Luc after overnight incubation by luciferase reporter gene assay relative to fenofibric acid; type: cell-based
T2 sequence (whole entry): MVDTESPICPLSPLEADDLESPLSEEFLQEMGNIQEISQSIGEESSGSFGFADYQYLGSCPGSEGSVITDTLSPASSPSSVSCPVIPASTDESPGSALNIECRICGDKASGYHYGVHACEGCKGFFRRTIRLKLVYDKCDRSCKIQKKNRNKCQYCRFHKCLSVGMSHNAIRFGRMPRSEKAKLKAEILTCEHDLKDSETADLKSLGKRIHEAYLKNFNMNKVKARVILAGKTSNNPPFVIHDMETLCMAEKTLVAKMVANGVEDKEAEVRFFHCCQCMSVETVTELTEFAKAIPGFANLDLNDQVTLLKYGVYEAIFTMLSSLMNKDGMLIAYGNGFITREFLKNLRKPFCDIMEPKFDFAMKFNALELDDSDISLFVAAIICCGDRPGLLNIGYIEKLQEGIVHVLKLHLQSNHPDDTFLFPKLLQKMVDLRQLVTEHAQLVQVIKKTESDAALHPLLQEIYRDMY
Procedure, shortened: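 Cell-based Gal-4 transactivation assay in COS-7 cells transfected with PPARα, PPARδ or PPARγ ligand-binding domain. EC50 and Emax were derived, with Emax as maximum activation in percent of control. EC50s are means of at least two independent experiments performed in triplicate.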

Mus musculus [7] = experiment: Antidiabetic activity in C57BL/Ks mouse model of diabetic dyslipidemia assessed as decrease in plasma glucose level administered via oral gavage qd for 5 days measured 4 hrs post last dose; type: functional; procedure, shortened: as §1
Mus musculus [8] = experiment: Reduction in plasma triglyceride level in C57Bl6/J mouse model of CCl4-induced liver fibrosis at 3 to 30 mg/kg, po qd for 3 weeks; type: functional, organism-based; procedure, shortened: as §2
Mus musculus [9] = experiment: Increase in plasma adiponctin level in C57Bl6/J mouse model of CCl4-induced liver fibrosis at 3 to 30 mg/kg, po qd for 3 weeks; type: functional, organism-based; procedure, shortened: as §2
Rattus norvegicus [10] = experiment: Toxicity in Sprague-Dawley rat assessed as effect on plasma volume at 100 to 1000 mg/kg for 4 weeks by evans blue dye based assay; type: organism-based; conditions: in vivo, 672 h
Procedure, shortened: (§3)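 Sprague-Dawley rats were treated at 100 and 1000 mg/kg. Hematocrit and plasma volume were measured after 4 weeks and heart weight after 6 weeks. Analysis was one-way ANOVA with Dunnett's test versus control.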

Rattus norvegicus [11] = experiment: Toxicity in Sprague-Dawley rat assessed as effect on heart weight at 100 to 1000 mg/kg for 6 weeks; type: organism-based; conditions: in vivo, 1008 h; procedure, shortened: as §3
[12] = molecular target: T3, Peroxisome proliferator-activated receptor gamma (Homo sapiens, UniProt P37231)
T3 sequence (P37231 whole entry): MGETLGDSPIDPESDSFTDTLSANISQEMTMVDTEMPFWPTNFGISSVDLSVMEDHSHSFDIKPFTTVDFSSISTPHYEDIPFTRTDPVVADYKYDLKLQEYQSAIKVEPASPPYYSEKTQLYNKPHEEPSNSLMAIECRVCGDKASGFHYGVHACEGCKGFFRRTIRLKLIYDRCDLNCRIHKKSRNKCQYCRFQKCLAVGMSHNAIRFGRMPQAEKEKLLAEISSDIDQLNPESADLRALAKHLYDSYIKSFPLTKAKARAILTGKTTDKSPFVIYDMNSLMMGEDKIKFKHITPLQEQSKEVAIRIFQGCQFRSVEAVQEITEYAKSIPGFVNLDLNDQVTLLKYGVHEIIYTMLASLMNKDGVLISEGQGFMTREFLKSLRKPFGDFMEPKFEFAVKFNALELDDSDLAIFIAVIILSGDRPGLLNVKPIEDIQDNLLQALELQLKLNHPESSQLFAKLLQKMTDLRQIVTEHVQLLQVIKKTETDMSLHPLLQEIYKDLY

[13] = molecular target: T3, Peroxisome proliferator-activated receptor gamma; remark: listed apart in the source
[14] = molecular target: T3, Peroxisome proliferator-activated receptor gamma; remark: listed apart in the source

Row | SMILES | Activity (Mus musculus [1]) | Activity (Mus musculus [2]) | Activity (Mus musculus [3]) | Activity (Mus musculus [4]) | Activity [5] | Emax [6] | Activity (Mus musculus [7]) | Activity (Mus musculus [8]) | Activity (Mus musculus [9]) | Activity (Rattus norvegicus [10]) | Activity (Rattus norvegicus [11]) | pEC50 [12] | pEC50 [13] | pEC50 [14]
1 | O=C(O)CCc1cc2cc(Cl)ccc2n1S(=O)(=O)c1ccccc1 | inactive | inactive | Active |  |  |  |  |  |  |  |  |  |  | 
2 | O=C(O)CCCc1cc2cc(Cl)ccc2n1S(=O)(=O)c1ccc2ncsc2c1 [LANIFIBRANOR] |  |  |  | Dose-dependent effect | 37% | 72% | Dose-dependent effect | Active | Active | Non-Toxic | Non-Toxic | 5.72 | 5.39 | 5.47
